# Numbered stars: 1 amine (or outer) side, 2 acyl side, 3 side chain; on linkers, the order of the positions; unused ones are H or OH. Bridge positions count the residues as written; N and C are the ends. Square brackets hold non-standard residues; d marks the D form. Peptide text beside a SMILES is read from it. * marks the point of attachment. Fluorescein(5-NHCS) = O=C1OC2(c3ccc(O)cc3Oc3cc(O)ccc32)c2cc(NC(=S)*)ccc21; X3 = O=C(CN(CCCCCCC=[*:3])[*:1])[*:2]; X5 = O=C(CN(CCCCCC=[*:3])[*:1])[*:2]; X4 = O=C(CN(CCCCC=[*:3])[*:1])[*:2]; X2 = O=C(CN(CC=[*:3])[*:1])[*:2]; NAllylGly = C=CCNCC(=O)O; Ava = NCCCCC(=O)O
# Biological target: T1, Tumor susceptibility gene 101 protein (Homo sapiens, UniProt Q99816)
# T1 sequence (Q99816 whole entry): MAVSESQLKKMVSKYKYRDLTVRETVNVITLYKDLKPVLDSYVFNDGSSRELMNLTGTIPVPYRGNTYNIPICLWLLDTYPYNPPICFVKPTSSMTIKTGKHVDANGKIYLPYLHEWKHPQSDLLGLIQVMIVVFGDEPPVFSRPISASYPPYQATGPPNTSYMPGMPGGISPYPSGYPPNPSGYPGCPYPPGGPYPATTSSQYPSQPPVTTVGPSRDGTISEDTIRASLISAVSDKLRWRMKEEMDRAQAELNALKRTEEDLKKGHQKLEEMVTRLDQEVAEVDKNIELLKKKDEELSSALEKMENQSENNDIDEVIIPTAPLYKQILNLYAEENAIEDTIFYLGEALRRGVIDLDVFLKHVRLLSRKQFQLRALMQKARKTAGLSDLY
# Assay: Binding affinity to ubiquitin E2 variant domain of human Tsg101 by fluorescent anisotropy
# Settings: not given
row,Kd [µM],SMILES
1,590,C=CCN(CC(=O)N1CCC[C@H]1C(=O)N[C@H](C(=O)N[C@@H](C)C(=O)N1CCC[C@H]1C(=O)N1CCC[C@H]1C(=O)N(CC=C)CC(=O)N[C@@H](CCC(=O)O)C(N)=O)[C@@H](C)O)C(=O)[C@@H]1CCCN1C(=O)CCCCNC(=S)Nc1ccc2c(c1)C1(OC2=O)c2ccc(O)cc2Oc2cc(O)ccc21 ({Fluorescein(5-NHCS)-Ava}-P[NAllylGly]PTAPP[NAllylGly]E-NH2)
2,> 500,C[C@@H]1NC(=O)[C@H]([C@@H](C)O)NC(=O)[C@@H]2CCCN2C(=O)CN(C(=O)[C@@H]2CCCN2C(=O)CCCCNC(=S)Nc2ccc3c(c2)C2(OC3=O)c3ccc(O)cc3Oc3cc(O)ccc32)CCCC/C=C/CN(CC(=O)N[C@@H](CCC(=O)O)C(N)=O)C(=O)[C@@H]2CCCN2C(=O)[C@@H]2CCCN2C1=O ({Fluorescein(5-NHCS)-Ava}-P[X4]PTAPP[X2]E-NH2; staple (E) 2-8)
3,> 500,C[C@@H]1NC(=O)[C@H]([C@@H](C)O)NC(=O)[C@@H]2CCCN2C(=O)CN(C(=O)[C@@H]2CCCN2C(=O)CCCCNC(=S)Nc2ccc3c(c2)C2(OC3=O)c3ccc(O)cc3Oc3cc(O)ccc32)CCCCC/C=C\CN(CC(=O)N[C@@H](CCC(=O)O)C(N)=O)C(=O)[C@@H]2CCCN2C(=O)[C@@H]2CCCN2C1=O ({Fluorescein(5-NHCS)-Ava}-P[X5]PTAPP[X2]E-NH2; staple (Z) 2-8)
4,> 500,C[C@@H]1NC(=O)[C@H]([C@@H](C)O)NC(=O)[C@@H]2CCCN2C(=O)[C@H](CCC(=O)O)NC(=O)CN(C(=O)CCCCNC(=S)Nc2ccc3c(c2)C2(OC3=O)c3ccc(O)cc3Oc3cc(O)ccc32)C/C=C\CCCCCCN(CC(=O)N[C@@H](CCC(=O)O)C(N)=O)C(=O)[C@@H]2CCCN2C(=O)[C@@H]2CCCN2C1=O ({Fluorescein(5-NHCS)-Ava}-[X2]EPTAPP[X3]E-NH2; staple (Z) 1-8)
5,> 500,C[C@@H]1NC(=O)[C@H]([C@@H](C)O)NC(=O)[C@@H]2CCCN2C(=O)[C@H](CCC(=O)O)NC(=O)CN(C(=O)CCCCNC(=S)Nc2ccc3c(c2)C2(OC3=O)c3ccc(O)cc3Oc3cc(O)ccc32)CCCCC/C=C/CN(CC(=O)N[C@@H](CCC(=O)O)C(N)=O)C(=O)[C@@H]2CCCN2C(=O)[C@@H]2CCCN2C1=O ({Fluorescein(5-NHCS)-Ava}-[X5]EPTAPP[X2]E-NH2; staple (E) 1-8)

# Tested on: HeLa
# Assay: Cellular uptake in human HeLa cells assessed as fluorescence intensity by FACS analysis relative to control
# Format: ADME, cell-based
# Settings: in the assay text read “fluorescence microscopy” for “FACS analysis”
# Procedure, shortened: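 Uptake of FITC-tagged peptide-peptoid hybrids was measured by fluorescence microscopy. The value is the average fluorescence intensity of treated cells, quantified from at least 20 cells taken from 4–6 fields, each field holding about 5 cells.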
row,Drug uptake [%],SMILES
1,74,C=CCN(CC(=O)N1CCC[C@H]1C(=O)N[C@H](C(=O)N[C@@H](C)C(=O)N1CCC[C@H]1C(=O)N1CCC[C@H]1C(=O)N(CC=C)CC(=O)N[C@@H](CCC(=O)O)C(N)=O)[C@@H](C)O)C(=O)[C@@H]1CCCN1C(=O)CCCCNC(=S)Nc1ccc2c(c1)C1(OC2=O)c2ccc(O)cc2Oc2cc(O)ccc21 ({Fluorescein(5-NHCS)-Ava}-P[NAllylGly]PTAPP[NAllylGly]E-NH2)

# — ChEMBL document CHEMBL1153736, “Application of ring-closing metathesis macrocyclization to the development of Tsg101-binding antagonists” (Bioorg Med Chem Lett, 2010)
